According to PubChem BioAssay:
Active and inactive are the calls of the source.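 How the source made its calls, unless noted: active means viability at or below 30% in both replicate assays; inconclusive means viability at or below 30% in just one of the two assays; inactive means the rest.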

Key:
[1] = HUVEC growth inhibition – cell-based, human, primary screen (AID 575); conditions: HUVEC proliferation, CellTiter-Glo luminescence, 72 h; at 10 µM; stronger effect = lower value;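 further: 100% = median of untreated cell wells with 0.1% DMSO on each plate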
In short: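 System – primary HUVEC, no more than 12 passages · Medium – Low-serum (2% FBS) EBM, supplemented · Times – 72 h exposure, 37 °C, 5% CO2, 30 min RT equilibration · Measured by – luminescent ATP assay · Read-out – % viability relative to median vehicle-well signal on each plate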

[2] = growth inhibitors of H69AR lung tumor, primary screen, human, duplicate replicates (AID 580;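 active means viability at or under a set limit in both replicates, limit being median viability minus 3 SD, cut at about 48% in these data, passing the limit was not always enough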;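 further: 100% = mean luminescence of untreated wells and 0% = no signal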); conditions: H69AR lung tumor cells viability, ATP luminescence, 72 h; at 10 µM; stronger effect = lower value
[3] = reversal of MRP1-mediated doxorubicin resistance, pilot screen, H69AR cells, doxorubicin co-treatment (AID 601;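 active means viability loss from added drug above about 55%, and viability with drug at most 40%, in both replicates, limit read from the data, passing the limit was not always enough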); conditions: CellTiter-Glo, 72 h, at 10 µM; for differential viability (reversal): stronger effect = higher value
[4] = 384-well plate pilot, post-Golgi transport modulator project, inhibition of yeast transport mutant growth (AID 636; in the data active means inhibition above about 31%); conditions: absorbance 615 nm, about 18 h, stronger effect = higher value
[5] = growth suppression of yeast trafficking mutant, preliminary HTS, modulators of trafficking downstream of Golgi apparatus project, 1536-format plate, OD 615 nm (AID 637; in the data active means inhibition above about 30%); conditions: yeast transport mutant growth, absorbance 615 nm, 18 h; stronger effect = higher value
[6] = H69AR cells + 2 uM doxorubicin, measured here: viability with 2 uM doxorubicin, stronger effect = lower value
[7] = H69AR cells, compound alone cytotoxicity

For `CN1CCCC(OC(=O)c2ccc3c(c2)OCCO3)C1` (configuration not stated), the viability [1] was 103% (inactive), the viability [2] was 106% (inactive) and the differential viability (reversal) ([3]; H69AR cells + 2 uM doxorubicin) was 19.1% (inactive). For the same compound, the viability [3, 6] was 86.7%, the viability [3, 7] was 106% and the inhibition [4] was -4.4% (inactive). For the same compound, the inhibition [5] was -2.06% (inactive).

With `Cn1c(Cc2cccs2)nnc1SCC(=O)N1CCc2ccccc21` the viability [1] was 94.1% (inactive), the viability [2] was 84.3% (inactive) and the differential viability (reversal) ([3]; H69AR cells + 2 uM doxorubicin) was -9.72% (inactive). For the same compound, the viability [3, 6] was 94%, the viability [3, 7] was 84.3% and the inhibition [4] was -0.66% (inactive). For the same compound, the inhibition [5] was -8.1% (inactive).

With `O=C(Nc1nccs1)c1cccc(NC(=O)C2CC2)c1` the viability [1] was 103% (inactive), the viability [2] was 87.5% (inactive) and the differential viability (reversal) ([3]; H69AR cells + 2 uM doxorubicin) was 8.43% (inactive). For the same compound, the viability [3, 6] was 79.1%, the viability [3, 7] was 87.5% and the inhibition [4] was -6.13% (inactive). For the same compound, the inhibition [5] was -0.48% (inactive).

With `O=C(O)c1cnn2c1NC(c1ccc(F)cc1)CC2C(F)(F)F` (configuration not stated) the viability [1] was 90.8% (inactive), the viability [2] was 97.6% (inactive) and the differential viability (reversal) ([3]; H69AR cells + 2 uM doxorubicin) was 9.29% (inactive). For the same compound, the viability [3, 6] was 88.3%, the viability [3, 7] was 97.6% and the inhibition [4] was -6.32% (inactive). For the same compound, the inhibition [5] was 4.92% (inactive).

With `O=C(NC(NC1CCS(=O)(=O)C1)C(=O)c1cccs1)c1ccccc1` (configuration not stated) the viability [1] was 106% (inactive), the viability [2] was 106% (inactive) and the differential viability (reversal) ([3]; H69AR cells + 2 uM doxorubicin) was 7.72% (inactive). For the same compound, the viability [3, 6] was 98.2%, the viability [3, 7] was 106% and the inhibition [4] was -1.17% (inactive). The inhibition [5] was -3.33% (inactive).

In the case of `CC(C)(CSc1nncn1N)NS(=O)(=O)c1ccc(Cl)cc1`, the viability [1] is reported as 91.9% (inactive), the viability [2] is reported as 98.3% (inactive) and the differential viability (reversal) ([3]; H69AR cells + 2 uM doxorubicin) is reported as 1.6% (inactive). For the same compound, the viability [3, 6] was 96.7%, the viability [3, 7] was 98.3% and the inhibition [4] was -2.27% (inactive). The inhibition [5] was -0.79% (inactive).

In the case of `Cn1c(=O)c(NC(=O)c2ccccc2)c2n(c1=S)CCCCC2`, the viability [1] is reported as 104% (inactive), the viability [2] is reported as 90.8% (inactive) and the differential viability (reversal) ([3]; H69AR cells + 2 uM doxorubicin) is reported as -6.87% (inactive). For the same compound, the viability [3, 6] was 97.6%, the viability [3, 7] was 90.8% and the inhibition [4] was -2.99% (inactive). For the same compound, the inhibition [5] was 3.65% (inactive).

With `CCOc1ccc(C2/C(=C(/O)c3ccccc3)C(=O)C(=O)N2CCCN(C)C)cc1OC` (configuration not stated) the viability [1] was 111% (inactive), the viability [2] was 100% (inactive) and the differential viability (reversal) ([3]; H69AR cells + 2 uM doxorubicin) was 7.23% (inactive). The viability [3, 6] was 92.9%, the viability [3, 7] was 100% and the inhibition [4] was -2.63% (inactive). The inhibition [5] was 6.19% (inactive).

With `COc1oc(-c2ccccc2)nc1C(F)(F)F` the viability [1] was 94.3% (inactive), the viability [2] was 109% (inactive) and the differential viability (reversal) ([3]; H69AR cells + 2 uM doxorubicin) was 9.45% (inactive). The viability [3, 6] was 99.9%, the viability [3, 7] was 109% and the inhibition [4] was -3.82% (inactive). For the same compound, the inhibition [5] was -2.38% (inactive).

For `CC(C)c1ccc(-c2nc(N3CCOCC3)[nH]c(=O)c2C#N)cc1`, the viability [1] was 79.3% (inactive), the viability [2] was 98% (inactive) and the differential viability (reversal) ([3]; H69AR cells + 2 uM doxorubicin) was 1.58% (inactive). The viability [3, 6] was 96.4%, the viability [3, 7] was 98% and the inhibition [4] was -6.4% (inactive). The inhibition [5] was 3.33% (inactive).

In the case of `Cc1nc(C)c(C(=O)C2=C(O)C(=O)N(CCN3CCOCC3)C2c2ccco2)s1` (configuration not stated), the viability [1] is reported as 109% (inactive), the viability [2] is reported as 86.3% (inactive) and the differential viability (reversal) ([3]; H69AR cells + 2 uM doxorubicin) is reported as -3.34% (inactive). For the same compound, the viability [3, 6] was 89.7%, the viability [3, 7] was 86.3% and the inhibition [4] was -4.8% (inactive). For the same compound, the inhibition [5] was 3.02% (inactive).

With `CCOC(=O)c1ccc(NC(=O)Nc2ccn(C)n2)cc1` the viability [1] was 101% (inactive), the viability [2] was 91.2% (inactive) and the differential viability (reversal) ([3]; H69AR cells + 2 uM doxorubicin) was 4.49% (inactive). The viability [3, 6] was 86.7%, the viability [3, 7] was 91.2% and the inhibition [4] was -6.27% (inactive). The inhibition [5] was 1.75% (inactive).

For `Cc1cc(NC(=O)c2ccc3nc(-c4ccccc4)c(-c4ccccc4)nc3c2)no1`, the viability [1] was 23.6% (active), the viability [2] was 13.4% (active) and the differential viability (reversal) ([3]; H69AR cells + 2 uM doxorubicin) was -1.37% (inactive). The viability [3, 6] was 14.8%, the viability [3, 7] was 13.4% and the inhibition [4] was -1.05% (inactive). For the same compound, the inhibition [5] was 0.79% (inactive).

With `CS(=O)(=O)N1CCN(C(=O)c2ccc(-c3ccccc3)cc2)CC1` the viability [1] was 96.7% (inactive), the viability [2] was 96.1% (inactive) and the differential viability (reversal) ([3]; H69AR cells + 2 uM doxorubicin) was 10.2% (inactive). The viability [3, 6] was 85.9%, the viability [3, 7] was 96.1% and the inhibition [4] was -2.99% (inactive). The inhibition [5] was 8.25% (inactive).

For `CCOc1ccccc1NC(=O)CCSc1nc2n[nH]c(C)c2c(=N)n1-c1ccccc1Cl`, the viability [1] was 39.2% (inactive), the viability [2] was 16.9% (active) and the differential viability (reversal) ([3]; H69AR cells + 2 uM doxorubicin) was 0.49% (inactive). The viability [3, 6] was 16.4%, the viability [3, 7] was 16.9% and the inhibition [4] was -3.03% (inactive). The inhibition [5] was -3.5% (inactive).

With `N#Cc1cnc(SCC(=O)c2ccccc2)nc1N` the viability [1] was 95.5% (inactive), the viability [2] was 93.1% (inactive) and the differential viability (reversal) ([3]; H69AR cells + 2 uM doxorubicin) was 16.2% (inactive). For the same compound, the viability [3, 6] was 76.9%, the viability [3, 7] was 93.1% and the inhibition [4] was -6.93% (inactive). For the same compound, the inhibition [5] was 7.3% (inactive).

In the case of `O=C(CSc1nc(-c2ccc(F)cc2)cs1)N1CCOCC1`, the viability [1] is reported as 122% (inactive), the viability [2] is reported as 94.4% (inactive) and the differential viability (reversal) ([3]; H69AR cells + 2 uM doxorubicin) is reported as 19.2% (inactive). The viability [3, 6] was 75.2%, the viability [3, 7] was 94.4% and the inhibition [4] was -0.92% (inactive). For the same compound, the inhibition [5] was 6.67% (inactive).

With `Cc1ccccc1NC(=O)c1ccc(NC(=O)c2ccco2)cc1` the viability [1] was 102% (inactive), the viability [2] was 80.7% (inactive) and the differential viability (reversal) ([3]; H69AR cells + 2 uM doxorubicin) was 1.25% (inactive). For the same compound, the viability [3, 6] was 79.4%, the viability [3, 7] was 80.7% and the inhibition [4] was -6.84% (inactive). For the same compound, the inhibition [5] was -4.6% (inactive).

With `O=C(CCCn1c(=O)c2sccc2n(CC(=O)NCc2ccco2)c1=O)NCc1ccco1` the viability [1] was 90.4% (inactive), the viability [2] was 100% (inactive) and the differential viability (reversal) ([3]; H69AR cells + 2 uM doxorubicin) was 20% (inactive). For the same compound, the viability [3, 6] was 80%, the viability [3, 7] was 100% and the inhibition [4] was -2.86% (inactive). The inhibition [5] was 2.54% (inactive).

In the case of `CN=C(Nc1ccc2c(c1)OCO2)SC1CC(=O)N(c2ccccc2)C1=O` (configuration not stated), the viability [1] is reported as 78.3% (inactive), the viability [2] is reported as 82.3% (inactive) and the differential viability (reversal) ([3]; H69AR cells + 2 uM doxorubicin) is reported as -0.04% (inactive). The viability [3, 6] was 82.3%, the viability [3, 7] was 82.3% and the inhibition [4] was -4.93% (inactive). The inhibition [5] was -0.79% (inactive).

For `COC(=O)Cc1c(C)c2ccc(OCC(=O)N3CCOCC3)cc2oc1=O`, the viability [1] was 107% (inactive), the viability [2] was 100% (inactive) and the differential viability (reversal) ([3]; H69AR cells + 2 uM doxorubicin) was 12.4% (inactive). The viability [3, 6] was 87.8%, the viability [3, 7] was 100% and the inhibition [4] was -4.67% (inactive). The inhibition [5] was 17% (inactive).
